For assay [1], the system named is Clostridium perfringens. The experiment in a line: Antimicrobial activity was measured against Clostridium perfringens organism. Format: functional.
For assay [2], the system named is Campylobacter jejuni. The experiment in a line: Antimicrobial activity was measured against Campylobacter jejuni organism. Type of assay: functional.
Assay [3] has as its system Helicobacter pylori. The experiment in a line: Antimicrobial activity was measured against Helicobacter pylori organism. Format: functional, organism-based. In short, it runs like this: (§1)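 Agar dilution. Strains were precultured 3 days at 37 °C on Brucella agar with 3% horse serum and 2% starch, then suspended in buffered saline to McFarland No. 1. A 10²-fold dilution was spotted by multipoint replicator onto Brucella agar with 7% lysed horse blood carrying serial 2-fold drug dilutions. Plates were incubated 3 days at 37 °C under 10% CO₂. MIC is the lowest concentration preventing macroscopic colonial growth. Mean and range come from 10 strains: 8001, 8003, 8004, 8007, 8008, 8009, 8011, 9005, FP1530 and FP1532.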

For assay [4], the system named is Neisseria gonorrhoeae. The experiment in a line: Antimicrobial activity was measured against Neisseria gonorrhoeae organism. Type of assay: functional.
Assay [5] relates to Neisseria meningitidis. The experiment in a line: Antimicrobial activity was measured against Neisseria meningitidis organism. Type of assay: functional.
The test system of assay [6] is Helicobacter pylori. In words: Determined the lowest drug concentration that inhibited macroscopic colonial growth against Helicobacter pylori. Type of assay: functional. The essentials: as §1
Assay [7] relates to Bacteroides fragilis. The experiment in a line: Antimicrobial activity was measured against Bacteroides fragilis. Format: functional, organism-based.
Assay [8] concerns Clostridioides difficile. The experiment in a line: Antimicrobial activity was measured against Clostridium difficile organism. Format: functional.
Assay [9] relates to Helicobacter pylori. The experiment in a line: The lowest drug concentration that inhibited macroscopic colonial growth against Helicobacter pylori. Format: functional. The essentials:
as §1

Assay [10] concerns Bacteroides fragilis. In words: Antimicrobial activity was measured against Bacteroides fragilis organism. Type of assay: functional.
Assay [11] is filed under the species Cavia porcellus. The experiment in a line: Inhibition of histamine stimulated chronotropic response in isolated guinea pig right atrium (1*10e-6 g/mL). Type of assay: functional, Cardiac atrium. In short, it runs like this: (§2)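 Guinea pig right atrial strip, under 0.3-0.6 g initial tension in Tyrode solution at 30 °C, gassed with 95% O₂-5% CO₂; beating rate recorded by transducer. Histamine hydrochloride (1 × 10^-6 g/mL) raised rate. Test compound (1 × 10^-6 g/mL) was added 30 min after histamine washout. Percent inhibition compares histamine-induced rate increases before and 30 min after dosing.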

Assay [12] deals with Helicobacter pylori. The experiment in a line: The lowest drug concentration that inhibited macroscopic colonial growth against Helicobacter pylori; value ranges from 0.0030-0.05. Format: functional. In short, it runs like this:
as §1

For another assay, the system named is Rattus norvegicus. The experiment in a line: Inhibition of histamine stimulated gastric acid secretion in lumen perfused stomach of anesthetized rats (1 mg/kg iv). Type of assay: functional. In short, it runs like this: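 Male Sprague-Dawley rats (~250 g), fasted 24 h, anesthetized with urethane 1.25 g/kg ip. The opened stomach was lumen-perfused with saline, and the perfusate was titrated with 25 mM NaOH by autotitrator. Inhibition of histamine-stimulated acid output was measured after 1 mg/kg iv dosing; n = 2.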

The subject of assay [13] is Campylobacter jejuni. In words: Antimicrobial activity was measured against Campylobacter jejuni organism. range is between is(12.5-50). Format: functional.
The test system of assay [14] is Helicobacter pylori. In words: The lowest drug concentration that inhibited macroscopic colonial growth against Helicobacter pylori; Value ranges from 25-100. Type of assay: functional. The essentials:
as §1

Assay [15] concerns Helicobacter pylori. The experiment in a line: The lowest drug concentration that inhibited macroscopic colonial growth against Helicobacter pylori; Value ranges from 0.1-0.39. Format: functional. In short, it runs like this: as §1
Assay [16] is filed under the species Cavia porcellus. The experiment in a line: Inhibition of histamine stimulated chronotropic response in isolated guinea pig right atrium. Type of assay: functional, Cardiac atrium. The essentials:
as §2

Assay [17] relates to Helicobacter pylori. In words: The lowest drug concentration that inhibited macroscopic colonial growth against Helicobacter pylori; value ranges from 12.5-50. Format: functional. The essentials:
as §1

For assay [18], the system named is Helicobacter pylori. In words: The lowest drug concentration that inhibited macroscopic colonial growth against Helicobacter pylori; value ranges from 3.13-50. Format: functional. The essentials:
as §1

Assay [19] deals with Helicobacter pylori. The experiment in a line: The lowest drug concentration that inhibited macroscopic colonial growth against Helicobacter pylori; value ranges from 0.00625-0.05. Type of assay: functional. In short, it runs like this:
as §1

In assay [20] the test system is Helicobacter pylori. In words: The lowest drug concentration that inhibited macroscopic colonial growth against Helicobacter pylori; value ranges from 0.39-0.78. Format: functional. The essentials:
as §1

Assay [21] deals with Helicobacter pylori. In words: The lowest drug concentration that inhibited macroscopic colonial growth against Helicobacter pylori; value ranges from 0.0125-0.1. Format: functional. The essentials: as §1
The subject of assay [22] is Helicobacter pylori. The experiment in a line: The lowest drug concentration that inhibited macroscopic colonial growth against Helicobacter pylori; value ranges from 0.39-1.56. Type of assay: functional. In short, it runs like this: as §1
Assay [23] deals with Campylobacter jejuni. The experiment in a line: Antimicrobial activity was measured against Campylobacter jejuni organism; range is between ( 0.39-6.25). Format: functional.
Assay [24] deals with Clostridioides difficile. In words: Antimicrobial activity was measured against Clostridium difficile organism; range is between (0.1-0.78). Format: functional.
For assay [25], the system named is Clostridium perfringens. The experiment in a line: Antimicrobial activity was measured against Clostridium perfringens organism; range is between (0.025-0.05). Type of assay: functional.
The subject of assay [26] is Helicobacter pylori. The experiment in a line: The lowest drug concentration that inhibited macroscopic colonial growth against Helicobacter pylori; value range is between 0.0063-0.1. Type of assay: functional. The essentials: as §1
In assay [27] the test system is Neisseria gonorrhoeae. The experiment in a line: Antimicrobial activity was measured against Neisseria gonorrhoeae organism; range is between (0.39-100). Format: functional.
Assay [28] deals with Neisseria meningitidis. In words: Antimicrobial activity was measured against Neisseria meningitidis organism; range is between (0.05-0.1). Type of assay: functional.
Assay [29] concerns Bacteroides fragilis. The experiment in a line: Antimicrobial activity was measured against B. fragilis; range is between (0.2-12.5). Format: functional.
For assay [30], the system named is Bacteroides fragilis. The experiment in a line: Antimicrobial activity was measured against B. fragilis range; Value ranges from 0.39-0.78. Type of assay: functional.
Assay [31] relates to Campylobacter jejuni. In words: Antimicrobial activity was measured against Campylobacter jejuni organism; Value ranges from 0.78-100. Type of assay: functional.
Assay [32] has as its system Clostridioides difficile. In words: Antimicrobial activity was measured against Clostridium difficile organism; Value ranges from 0.1-0.39. Format: functional.
Assay [33] deals with Clostridium perfringens. In words: Antimicrobial activity was measured against Clostridium perfringens organism; Value ranges from 0.78-3.13. Type of assay: functional.
In assay [34] the test system is Helicobacter pylori. In words: The lowest drug concentration that inhibited macroscopic colonial growth against Helicobacter pylori; Value ranges from 1.56-25. Format: functional. In short, it runs like this: as §1
Assay [35] has as its system Helicobacter pylori. In words: The lowest drug concentration that inhibited macroscopic colonial growth against Helicobacter pylori; Value ranges from 3.13-12.5. Format: functional. In short, it runs like this:
as §1

For assay [36], the system named is Helicobacter pylori. In words: The lowest drug concentration that inhibited macroscopic colonial growth against Helicobacter pylori; Value ranges from 6.25-50. Format: functional. In short, it runs like this: as §1
Assay [37] relates to Helicobacter pylori. In words: The lowest drug concentration that inhibited macroscopic colonial growth against Helicobacter pylori; value ranges from 12.5-100. Type of assay: functional. The essentials:
as §1

≈ marks a conversion by molar mass, not a printed value.

Regarding “(2,5-Dihydroxy-4,7-dioxo-[1,3,2]dioxabismepan-5-yl)-acetic acid”, the MIC against Clostridium perfringens [1] is > 100 µg/mL; in the assay on Campylobacter jejuni [2], 7.4 µg/mL; in the assay with Helicobacter pylori [3], 8.7 µg/mL; with Neisseria gonorrhoeae [4] it was 4.7 µg/mL; against Neisseria meningitidis [5] it was 12.5 µg/mL; against Helicobacter pylori [6], 18 µg/mL. Further, the MIC with Bacteroides fragilis [7] and against Clostridioides difficile [8] was 50 µg/mL in each case.
Consider `CC(=O)Nc1ccc2c(c1)-c1nc(N=C(N)N)sc1CCO2`, for which, in the assay on Helicobacter pylori [9], the MIC was > 100 µg/mL.
With `CC(=O)NCc1cccc2c1OCCc1sc(N=C(N)N)nc1-2`, the MIC in the assay with Helicobacter pylori [9] was > 100 µg/mL.
Turning to `COc1ccccc1CC/N=C(\N)Nc1nc(-c2cccc(CNC(C)=O)c2)cs1`, the MIC was > 100 µg/mL in the assay with Bacteroides fragilis [10]; > 100 µg/mL in the assay on Clostridium perfringens [1]; 0.017 µg/mL (≈ 0.0401 µM) against Helicobacter pylori [12]; > 100 µg/mL against Neisseria gonorrhoeae [4]; > 100 µg/mL in the assay on Neisseria meningitidis [5]; 20.5 µg/mL (≈ 48.4 µM) against Campylobacter jejuni [13]. Further, the MIC against Clostridioides difficile [8] is > 100 µg/mL. In addition, the results for the Inhibition in the assay listed under Cavia porcellus [11] and with Rattus norvegicus were 72% and 58%, respectively.
`CC(=O)NCc1ccc2c(c1)-c1nc(N=C(N)N)sc1CO2` registered an MIC in the assay with Helicobacter pylori [14] of 62 µg/mL (≈ 195 µM).
The compound `CCCC/N=C(\N)Nc1nc(-c2cccc(CNC(C)=O)c2)cs1` gave an MIC against Helicobacter pylori [15] of 0.22 µg/mL (≈ 0.637 µM). In addition, the Inhibition is reported as 74% with Rattus norvegicus and 84% in the assay listed under Cavia porcellus [16].
In the assay with Helicobacter pylori [17], `CCO/N=C(\N)Nc1nc(-c2cccc(CNC(C)=O)c2)cs1` registered an MIC of 29 µg/mL (≈ 87 µM).
`CC(=O)NCc1cccc(-c2csc(NC(=N)NCCNC(=O)c3ccccc3)n2)c1`: the MIC against Helicobacter pylori [18] was found to be 23 µg/mL (≈ 52.7 µM).
Regarding `CC(=O)NCc1cccc(-c2csc(NC(=N)NCc3ccccc3)n2)c1`, the Inhibition in the assay filed under Cavia porcellus [11] is given as 77%; in the assay with Rattus norvegicus, 50%. Besides, it took 0.025 µg/mL (≈ 0.0659 µM) to inhibit growth against Helicobacter pylori [19] (MIC).
Take `CC(=O)NCc1cccc(-c2csc(NC(=N)NCCOc3ccccc3)n2)c1`: the Inhibition stood at 52% in the assay filed under Cavia porcellus [11] and 18% in the assay with Rattus norvegicus. Besides, the MIC against Helicobacter pylori [20] amounted to 0.49 µg/mL (≈ 1.2 µM).
`CC(=O)NCc1cccc(-c2csc(NC(=N)NCCc3ccccc3)n2)c1`: the Inhibition in the assay filed under Cavia porcellus [11] is listed as 65%; in the assay with Rattus norvegicus, 59%. The compound also came in with an MIC in the assay with Helicobacter pylori [21] of 0.037 µg/mL (≈ 0.094 µM).
Regarding `COCCC/N=C(\N)Nc1nc(-c2cccc(CNC(C)=O)c2)cs1`, the Inhibition is given as 54% in the assay listed under Cavia porcellus [11] and 87% with Rattus norvegicus. Besides, the MIC in the assay on Helicobacter pylori [22] was 0.96 µg/mL (≈ 2.66 µM).
Take `CC1(C)S[C@@H]2[C@H](NC(=O)[C@H](N)c3ccc(O)cc3)C(=O)N2[C@H]1C(=O)O` [AMOXICILLIN]: the MIC in the assay with Campylobacter jejuni [23] came to 2.2 µg/mL (≈ 6.02 µM); with Clostridioides difficile [24] it was 0.28 µg/mL (≈ 0.766 µM); in the assay with Clostridium perfringens [25], 0.027 µg/mL (≈ 0.0739 µM); with Helicobacter pylori [26] it was 0.021 µg/mL (≈ 0.0575 µM); against Neisseria gonorrhoeae [27] it was 7.7 µg/mL (≈ 21.1 µM); with Neisseria meningitidis [28] it was 0.056 µg/mL (≈ 0.153 µM). 2.1 µg/mL (≈ 5.75 µM) was the least that counted as inhibitory against Bacteroides fragilis [29] (MIC).
With `Cc1ncc([N+](=O)[O-])n1CCO` [METRONIDAZOLE], the MIC in the assay with Bacteroides fragilis [30] was 0.59 µg/mL (≈ 3.45 µM); in the assay with Campylobacter jejuni [31], 30 µg/mL (≈ 175 µM); in the assay with Clostridioides difficile [32], 0.2 µg/mL (≈ 1.17 µM); against Clostridium perfringens [33] it was 1.75 µg/mL (≈ 10.2 µM); in the assay with Neisseria gonorrhoeae [4], > 100 µg/mL; in the assay with Neisseria meningitidis [5], > 100 µg/mL. The compound also registered an MIC in the assay with Helicobacter pylori [34] of 5.4 µg/mL (≈ 31.6 µM).
`CCCC/N=C(\N)Nc1nc2c(s1)CCOc1ccc(CNC(C)=O)cc1-2` showed an MIC against Helicobacter pylori [35] of 7.7 µg/mL (≈ 19.9 µM).
For the compound `COc1ccccc1CC/N=C(\N)Nc1nc2c(s1)CCOc1ccc(CNC(C)=O)cc1-2`, the MIC with Helicobacter pylori [36] is 18.9 µg/mL (≈ 40.6 µM).
In the assay with Helicobacter pylori [37], `CC(=O)NCc1cccc(-c2csc(N/C(N)=N/CCN(C)C)n2)c1` displayed an MIC of 57 µg/mL (≈ 158 µM).
Consider `CC(=O)NCc1cccc(-c2csc(N=C(N)N)n2)c1`, for which the lowest concentration to inhibit growth in the assay on Helicobacter pylori [9] (MIC) was 16.5 µg/mL (≈ 57 µM).

The values above are taken from ChEMBL document CHEMBL1133633, “Anti-Helicobacter pylori agents. 4. 2-(Substituted guanidino)-4-phenylthiazoles and some structurally rigid derivatives” (2000).
